# From paper PMC3102230 (Chemistry & biology, 2011)
# Where two headings read alike, the source gives them in different places.
# Key:
# [1] = tested on: E. coli EF-G; test: Malachite green ribosome-dependent GTPase; assay type: biochemical; details: for effect on rdGTPase activity of EF-G, ribosomes lacking L7/L12: E. coli 70SΔL7/L12 ribosomes, 12 hours at 20 °C (Figure 2G)
# [2] = tested on: S. faecalis TetM; test: Malachite green rdGTPase assay, TetM; assay type: biochemical; details: for effect on rdGTPase activity of TetM: E. coli 70S ribosomes, 1 μM ThS or 5 μM MiC (Figure 2B)
# [3] = tested on: E. coli EF4; test: Malachite green rdGTPase assay, EF4; assay type: biochemical; details: for effect on rdGTPase activity of EF4: E. coli 70S ribosomes, 1 μM ThS or 5 μM MiC (Figure 2C); for effect on rdGTPase activity of EF4, ribosomes lacking L7/L12: E. coli 70SΔL7/L12 ribosomes, 12 hours at 20 °C (Figure 2H)
# [4] = tested on: E. coli BipA; test: Malachite green rdGTPase assay, BipA; assay type: biochemical; details: for effect on rdGTPase activity of BipA: E. coli 70S ribosomes, 1 μM ThS or 5 μM MiC (Figure 2D); for effect on rdGTPase activity of BipA, ribosomes lacking L7/L12: E. coli 70SΔL7/L12 ribosomes, 12 hours at 20 °C (Figure 2I)
# [5] = tested on: E. coli EF-GΔG′; test: Malachite green rdGTPase assay, EF-GΔG′; assay type: biochemical
# [6] = tested on: Tet(O); test: rdGTPase assay, Tet; assay type: biochemical; details: data not shown
# [7] = tested on: PRE complex; test: EF-G catalysed translocation assay; assay type: biochemical; details: 10 μM Evn, E. coli fMetPhe-tRNAPhe(Prf16/20)
# Outline: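 Initiation complex: ribosomes (2 μM), MFK mRNA (8 μM), IF1/IF2/IF3 (3 μM each), 1 mM GTP, [35S]fMet-tRNAfMet (3 μM), 25 min, buffer A pH 7.5, 37 °C. Combined with EF-Tu ternary complex for 45 sec. PRE complex sucrose-cushion purified (20 mM Mg2+). 0.1 μM PRE ± test compound stopped-flow mixed with 5 μM EF-G, 1 mM GTP. Proflavin excitation 460 nm, 495 nm long-pass. Double-exponential fits.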
# [8] = tested on: IF2-dependent 70SIC formation; test: IF2-dependent 70SIC formation light scattering assay; assay type: biochemical, E. coli
# Outline: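 Stopped-flow light scattering at 436 nm excitation with a 455 nm cut-off filter. It was premixed with test compound (0–5 μM), then rapidly mixed with 0.3 μM 50S subunits. All concentrations are final after mixing.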
# [9] = tested on: POST complex; test: EF4-mediated back-translocation assay; assay type: biochemical, E. coli; details: 5 μM Evn
# Outline: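 POST complex formed from initiation and ternary complexes plus EF-G (0.2:1 to ribosomes) and 1 mM GTP, 37 °C, 10 min, then sucrose-cushion purified. 0.1 μM POST premixed with 0.15 μM tRNAfMet was stopped-flow mixed with 3 μM EF4, 0.5 mM GDPNP and test compound at 0–5 μM (final). Proflavin excitation 460 nm, 495 nm long-pass. Traces fit to a three-step back-translocation kinetic model.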
# [10] = tested on: E. coli lysate-based system; test: In vitro coupled transcription-translation assay; assay type: biochemical; details: read-out: IC50, in vitro transcription-translation (synthesis of GFP); E. coli in vitro coupled transcription-translation system (Figure S3)
# Outline: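 Coupled transcription-translation in an E. coli lysate-based system, run with or without test compound. GFP fluorescence was scanned with a blue laser module, and the images were quantified.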
# [11] = tested on: E. coli IF2
# [12] = E. coli 70S ribosomes, 1 μM ThS or 5 μM MiC (Figure 2A)
# [13] = E. coli 70S ribosomes, 1 μM ThS or 5 μM MiC (Figure 2F)
SMILES,IC50 [10] [nM],"effect on rdGTPase activity of EF-G [1, 12]","effect on rdGTPase activity of EF-G, ribosomes lacking L7/L12 [1]",effect on rdGTPase activity of TetM [2],effect on rdGTPase activity of EF4 [3],"effect on rdGTPase activity of EF4, ribosomes lacking L7/L12 [3]",effect on rdGTPase activity of BipA [4],"effect on rdGTPase activity of BipA, ribosomes lacking L7/L12 [4]","effect on rdGTPase activity of EF-GΔG′ [5, 13]",other results
"COC[C@H]1O[C@@H](O[C@@H]2OC[C@@H]3O[C@@]4(OC[C@@H](OC(=O)c5c(C)cc(O)cc5O)[C@@H]5OCO[C@H]54)O[C@H]3[C@H]2O)[C@@H](OC)[C@@H](O)[C@@H]1O[C@@H]1O[C@H](C)[C@H](OC)[C@H](O[C@@H]2O[C@H](C)[C@H]3O[C@]4(C[C@@H](O)[C@H](O[C@H]5C[C@@H](O[C@H]6C[C@](C)([N+](=O)[O-])[C@@H](OC)[C@H](C)O6)[C@H](OC(=O)c6c(C)c(Cl)c(O)c(Cl)c6OC)[C@@H](C)O5)[C@@H](C)O4)O[C@]3(C)[C@@H]2O)[C@H]1O [Evn, evernimicin]",~2000,,,,,,,,,"effect on rdGTPase activity of EF-G ([1]; increasing concentrations of Evn (Figure 5B)): little or no effect; effect on rdGTPase activity of Tet(M) ([2]; increasing concentrations of Evn (Figure 5D)): little or no effect; IC50 ([3]; read-out: IC50, inhibition of EF4 rdGTPase, E. coli 70S ribosomes (Figure 5F)): ~3000 nM; IC50 ([4]; read-out: IC50, inhibition of BipA rdGTPase, E. coli 70S ribosomes (Figure 5E)): ~20000 nM; effect on rdGTPase activity of EF-GΔG′ ([5]; increasing concentrations of Evn (Figure 5C)): little or no effect; effect on rdGTPase of Tet(O) [6]: does not inhibit; apparent rate constant of translocation, Step 2 ([7]; control 1.3 ± 0.1 s^−1): 3.5 ± 0.2 s⁻¹; apparent rate constant of translocation, Step 1 ([7]; control 20.7 ± 0.6 s^−1): 28.1 ± 0.7 s⁻¹; effect on IF2-dependent light scattering (70SIC formation) ([8]; 5 μM Evn): almost all IF2-dependent light scattering was abolished; Ki ([8]; read-out: apparent Ki for inhibition of IF2-dependent 70SIC formation, reciprocal of IF2-dependent light scattering increase at 1 sec vs. Evn concentration): 1800 ± 200 nM; effect on EF4-catalyzed component of back-translocation [9]: completely abolished; effect on rdGTPase activity of IF2 ([11]; increasing concentrations of Evn (Figure 5A)): strongly inhibits; IC50 ([11]; read-out: IC50, inhibition of IF2 rdGTPase, E. coli 70S ribosomes (Figure 5A)): ~7000 nM"
"C/C=C(\NC(=O)c1csc(-c2csc(-c3ccc4c(n3)-c3csc(n3)[C@H]([C@@H](C)O)NC(=O)c3csc(n3)[C@H](C(C)C)NC(=O)c3csc(n3)/C(=C/C)NC(=O)[C@H]([C@@H](C)O)NC(=O)c3csc-4n3)n2)n1)C(=O)NC[C@@H](C)O [MiC, micrococcin]",~3000,enhanced,inhibited,inhibited,inhibited,inhibited,inhibited,inhibited,"inhibit, rather than stimulate",
"C=C(NC(=O)C(=C)NC(=O)c1csc(C2=N[C@@H]3c4csc(n4)[C@H]4NC(=O)c5csc(n5)[C@H]([C@](C)(O)[C@@H](C)O)NC(=O)[C@H]5CSC(=N5)/C(=C/C)NC(=O)[C@H]([C@@H](C)O)NC(=O)c5csc(n5)[C@]3(CC2)NC(=O)[C@H](C)NC(=O)C(=C)NC(=O)[C@H](C)NC(=O)[C@H]([C@@H](C)CC)N[C@@H]2C=Cc3c([C@H](C)O)cc(nc3[C@H]2O)C(=O)O[C@@H]4C)n1)C(N)=O [ThS, thiostrepton]",~3000,inhibited,inhibited,inhibited,inhibited,inhibited,inhibited,inhibited,inhibited,"effect on rdGTPase activity of IF2 ([11]; E. coli 70S ribosomes, 1 μM ThS or 5 μM MiC (Figure 2E)): inhibited"
